Measurements as given in ChEMBL document CHEMBL1136011, “Nitric oxide releasing morpholine derivatives as hypolipidemic and antioxidant agents” (J Med Chem, 2002).

Experiments:
Rattus norvegicus [1] = test: Hypolipidemic activity as percentage decrease in plasma levels of the LDL-cholesterol at 56 uM/kg administered intraperitoneally in rats; format: functional
How it was run: (§1)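 Hyperlipidemia induced in rats by Triton WR 1339 (200 mg/kg ip, aqueous solution). 1 h later, test agent 56 μmol/kg in saline given ip; controls receive saline alone. Blood is drawn from the aorta 24 h after Triton, and plasma total cholesterol, LDL-cholesterol and triglyceride are determined. Groups of four to six rats; Student's t-test.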

Rattus norvegicus [2] = test: Hypolipidemic activity as percentage decrease in plasma levels of the cholesterol at 56 uM/kg administered intraperitoneally in rats; format: functional; how it was run: as §1
Rattus norvegicus [3] = test: Hypolipidemic activity as percentage decrease in plasma levels of the triglyceride at 56 uM/kg administered intraperitoneally in rats; format: functional; how it was run: as §1
[4] = In vitro percentage release of nitric oxide.
How it was run: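 Nitric oxide release measured spectrophotometrically at 540 nm with a commercial kit. Determinations at least in duplicate.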

Rattus norvegicus [5] = test: Hypolipidemic activity as percentage decrease in plasma levels of the LDL-cholesterol at 168 administered perorally in rats; format: functional
How it was run: (§2)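 Test agent 168 μmol/kg given orally to rats 3 h before Triton WR 1339 (200 mg/kg ip, aqueous solution). Blood is drawn from the aorta 24 h after Triton, and plasma total cholesterol, LDL-cholesterol and triglyceride are determined. Groups of four to six rats; Student's t-test.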

Rattus norvegicus [6] = test: Hypolipidemic activity as percentage decrease in plasma levels of the cholesterol at 168 administered perorally in rats; format: functional; how it was run: as §2
Rattus norvegicus [7] = test: Hypolipidemic activity as percentage decrease in plasma levels of the triglyceride at 168 administered perorally in rats; format: functional; how it was run: as §2

| SMILES | Decrease (Rattus norvegicus [1]) | Decrease (Rattus norvegicus [2]) | Decrease (Rattus norvegicus [3]) | % release of nitric oxide [4] | Decrease (Rattus norvegicus [5]) | Decrease (Rattus norvegicus [6]) | Decrease (Rattus norvegicus [7]) |
| --- | --- | --- | --- | --- | --- | --- | --- |
| O=[N+]([O-])OCCCOC1(c2ccc(-c3ccccc3)cc2)CN2CCCCC2CO1 (stereo not drawn) | 25% | 20% | 37% | 4.6% | – | – | – |
| CC(=O)N[C@@H](C(=O)O)C(C)(C)SN=O | – | – | – | 56.7% | – | – | – |
| CN1CCOC(OCCCO[N+](=O)[O-])(c2ccccc2)C1 (stereo not drawn) | 43% | 20% | 45% | 27.2 µM µM-1 | – | – | – |
| CC(C)(Sc1cc(C(C)(C)C)c(O)c(C(C)(C)C)c1)Sc1cc(C(C)(C)C)c(O)c(C(C)(C)C)c1 [PROBUCOL] | 18% | 18% | 11% | – | – | – | – |
| CN1CC(OCCCO[N+](=O)[O-])(c2ccc(-c3ccccc3)cc2)OC2CCCCC21 (stereo not drawn) | 1% | 23% | 38% | 1% | – | – | – |
| CN1CCOC(OCCCO[N+](=O)[O-])(c2ccc(-c3ccccc3)cc2)C1 (stereo not drawn) | 47% | 63% | 85% | 17.3% | 36% | 40% | 54% |
